Source: PubChem (Johns Hopkins Ion Channel Center)
MrgX1 PAM: positive allosteric modulators of MrgX1, primary screen, HEK293 cells, Fluo-4 calcium flux; Mas-related G-protein coupled receptor member X1 (Homo sapiens), Q96LB2; FDSS; active compounds read high; B-score at 10 µM; 310,000 tested, 0.63% active; AID 588675, 2011;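 active means plate-corrected calcium response at least 3 library SD above typical, normal starting fluorescence, not activating the receptor alone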;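 further: compound read alongside a low EC10 to EC30 dose of BAM8-22 agonist; peak minus trough fluorescence over baseline measured at the second addition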
Target sequence (Q96LB2 whole entry, looked up): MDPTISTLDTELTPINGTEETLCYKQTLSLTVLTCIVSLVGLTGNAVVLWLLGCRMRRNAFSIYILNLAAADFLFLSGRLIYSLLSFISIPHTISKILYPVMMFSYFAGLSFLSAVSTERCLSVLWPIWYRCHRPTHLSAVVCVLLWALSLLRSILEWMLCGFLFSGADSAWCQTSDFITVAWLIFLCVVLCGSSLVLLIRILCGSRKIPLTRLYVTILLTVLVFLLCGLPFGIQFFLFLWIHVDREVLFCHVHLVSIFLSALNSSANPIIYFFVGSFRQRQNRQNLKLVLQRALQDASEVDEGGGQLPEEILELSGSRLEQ
MrgX1 antagonist: antagonists of human MrgX1 receptor, primary screen, HEK293 cells, Fluo-4 calcium flux; Mas-related G-protein coupled receptor member X1 (Homo sapiens), Q96LB2; BAM8-22 antagonism; active compounds read low; B-score at 10 µM; 310,000 tested, 1.3% active;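 active means calcium-response B-score plate-corrected more than 3 library SD below zero, starting fluorescence within 5 deviations, no agonist response on first addition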;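 further: peak minus trough fluorescence over baseline after final BAM8-22 challenge near maximal dose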
MrgX1 ag: agonists of human MrgX1 receptor, primary screen, HEK293 cells, Fluo-4 calcium flux; AID 588627, 2011; 310,000 tested, 0.44% active; Fluo-4 calcium fluorescence, agonist mode; active compounds read high; B-score at 10 µM; Mas-related G-protein coupled receptor member X1 (Homo sapiens), Q96LB2;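 active means calcium response B-score plate-corrected fluorescence ratio at least 3 library SD, with starting fluorescence B-score inside 5 SD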
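System: HEK293 cells stably expressing human MrgX1 receptor; Dosing: test compound in the initial addition of three; Schedule: overnight plating, then 30 min 37 °C plus 30 min room-temperature dye loading; Detection: kinetic calcium dye fluorescence, Fluo-4 NW; Controls: per-plate positive and negative controls for Z′ factor.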
RGS4 inh: RGS4 inhibitors, primary screen, cell-based, HEK293 M3R inducible RGS4, calcium flux; Regulator of G-protein signaling 4 (Homo sapiens), P49798; Fluo-4 calcium flux; active compounds read high; triggered by carbachol at its EC20; B-score at 10 µM; 310,000 tested, 0.45% active; AID 463165, 2010;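 active means B-score, a plate-corrected calcium signal, over three deviations above library mean, with baseline fluorescence within five deviations of library mean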;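 further: RGS4 expression induced by doxycycline in cells with stable M3 receptor; B-score is computed from the integrated fluorescence ratio over baseline after carbachol; higher B-score means a larger calcium signal and so more RGS4 inhibition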
Target sequence (P49798 whole entry, looked up): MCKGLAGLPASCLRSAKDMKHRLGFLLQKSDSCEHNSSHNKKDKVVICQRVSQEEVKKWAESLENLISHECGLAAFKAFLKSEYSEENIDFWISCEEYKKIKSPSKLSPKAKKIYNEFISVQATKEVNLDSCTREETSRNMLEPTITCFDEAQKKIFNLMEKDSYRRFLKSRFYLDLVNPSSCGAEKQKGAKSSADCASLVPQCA
RGS4 act: RGS4 potentiators or activators, primary screen, cell-based, HEK293 M3R inducible RGS4, calcium flux; B-score at 10 µM; AID 463111, 2010; 310,000 tested, 0.92% active; carbachol calcium flux Fluo4; active compounds read low;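 active means B-score of the integrated calcium signal more than 4 SD below the library mean, with starting fluorescence not abnormally high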;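 further: negative B-score means reduced calcium response which marks RGS4 activation or potentiation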
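System – HEK293 FlpIn-TREx cells, stable M3R, doxycycline-inducible RGS4 · Reagent – ECmax carbachol challenge · Times – compound preincubation 20 min at room temperature before agonist · Technique – Fluo4 fluorescence kinetic imaging of calcium · Measure – B score of integrated Fluo4 ratio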
MrgX1 PAM conf: MrgX1 positive allosteric modulators, duplicate retest, confirmation, HEK293 cells, Fluo-4 calcium flux. shares compounds with MrgX1 PAM. Fluo-4 calcium fluorescence, FDSS. activation (ratio percentage), % at 10 µM. 1,200 tested, 13% active;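 active means ratio at least 3 SD above the weak peptide control, stable starting fluorescence, no direct agonism earlier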;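 further: compound followed by low BAM8-22 agonist challenge near EC20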
MrgX1 ant reconf: MrgX1 receptor antagonists, duplicate retest, confirmation, HEK293 cells, Fluo-4 calcium flux. shares compounds with MrgX1 antagonist. BAM8-22 calcium flux; active compounds read low. remaining BAM8-22 calcium response % of control (active compounds read low), % at 10 µM. 2,300 tested, 19% active. AID 602420, 2012;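 active means remaining agonist calcium response no higher than 100% minus 3 SD of agonist-only control wells, with starting fluorescence near control levels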;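 further: agonist BAM8-22 given at a near maximal EC90 to ECmax level; peak minus minimum fluorescence divided by baseline after agonist addition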
HEK293 Ca flux: nonspecific calcium signal in parental HEK293, confirmation, counter-screen for MrgX1 antagonist project, parental HEK293 cells, Fluo-4 calcium flux. shares compounds with MrgX1 antagonist. Fluo-4 calcium fluorescence, FDSS. fluorescence ratio F(max-min)/F0 at 10 µM. 4,000 tested, 2% active. AID 624111, 2012;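 active means duplicate-averaged calcium fluorescence ratio at least three times the standard deviation of buffer wells, a nonspecific response in parental cells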
HEK293 Ca counter: calcium response in parental HEK293 cells, primary screen, counter-screen for MrgX1 allosteric activator project, cell-based, Fluo-4 calcium flux, duplicate. shares compounds with MrgX1 antagonist. Fluo-4 fluorescence ratio; active compounds read high. fluorescence ratio F(max-min)/F0 at 10 µM. 4,000 tested, 0.4% active. AID 624114, 2012;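 active means calcium fluorescence ratio, averaged over duplicates, at least 3 SD of the buffer-well ratio, meaning a nonspecific response in receptor-free cells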;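 further: untransfected parental HEK293 lacking MrgX1 used as counterscreen for MrgX1 allosteric activators; fluorescence change taken during the second addition on a kinetic imager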
HEK293 Ca cntr2: calcium response in parental HEK293 cells, primary screen, counter-screen for MrgX1 agonist project, cell-based, Fluo-4 calcium flux, duplicate, agonist mode; 4,000 tested, 8.7% active; fluorescence ratio F(max-min)/F0 at 10 µM; shares compounds with MrgX1 antagonist; Fluo-4 calcium fluorescence (FDSS); active compounds read high;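 active means calcium fluorescence ratio at least three times the spread of buffer wells, meaning a non-specific response in parental cells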
Numbers stand for hits; i = inactive; nt = no result given; ! = not active in a repeat. Compounds with a hit are over-represented: about 3.5% of the library has one in this group of screens.

SMILES	MrgX1 PAM	MrgX1 antagonist	MrgX1 ag	RGS4 inh	RGS4 act	MrgX1 PAM conf	HEK293 Ca flux	HEK293 Ca counter	HEK293 Ca cntr2	others
COc1ccccc1CN(C)C(=O)c1ccccc1Sc1ccccc1C#N	i	i	i	i	i	nt	nt	nt	nt
CCCCCC(=O)NNC(=O)c1c(O)c2ccccc2n(CC)c1=O	i	i	i	i	i	nt	nt	nt	nt
Cc1csc(=O)n1CC(=O)OCC(=O)c1c(N)n(CC(C)C)c(=O)n(C)c1=O	i	i	i	i	i	nt	nt	nt	nt
Cc1ccc(OCCCC(=O)Nc2ccc(Br)cc2)cc1	i	i	i	i	i	nt	nt	nt	nt
NC(Cc1ccccc1)C(=O)N1CCCCC1 (stereo not given)	i	i	i	i	i	nt	nt	nt	nt
Cc1cccn2c(=O)c(C(=O)NC3CCCCC3C)c(O)nc12 (stereo not given)	i	i	i	i	i	nt	nt	nt	nt
CCOC(=O)C1C(=O)NC(c2ccccc2)=NC1c1ccc(OC)cc1 (stereo not given)	12	i	i	i	i	i	i	i	i
COc1ccc(CCNc2nc(-c3ccncc3)cs2)cc1OC	7.3	-5.1	i	i	i	i	i	i	i	MrgX1 ant reconf=78%
COC(=O)c1ccc(Oc2nc(C)cc(Oc3ccccc3)n2)cc1	19	i	i	i	i	7.3%	i	i	i
CC(C)(C)c1csc(SCC(=O)Nc2ccc(Cl)cn2)n1	19	i	i	i	i	5.1%	i	i	i
Cc1nn(Cc2ccc(F)cc2)c2sc(C(=O)Nc3nccs3)cc12	i	-4.7	i	i	i	nt	i	i	i	MrgX1 ant reconf=i
COc1ccc(CNC(=O)CCN2C(=O)c3ccncc3C2=O)cc1OC	27	i	i	i	i	13%	i	i	i
O=C(NCc1ccccc1Cl)/C(=C\c1cccnc1)NC(=O)c1ccccc1	i	i	i	i	i	nt	nt	nt	nt
CCOC(=O)[C@@H]1[C@H]2COc3cc(OC)ccc3[C@@H]2N2C(=O)N(c3ccc(C)cc3)C(=O)[C@]12C	i	i	i	i	i	nt	nt	nt	nt
OCCCCCNc1ncnc2ccccc12	22.5	i	i	i	i	i	i	i	i
CCC(=O)Nc1ccc(N/C(N)=N/c2nc(C)cc(C)n2)cc1	i	i	i	i	i	nt	nt	nt	nt
CCN(c1ccc(OC)cc1)S(=O)(=O)c1nnc(NC(=O)c2ccc(C)cc2)s1	i	i	i	i	i	nt	nt	nt	nt
COc1ccc(C)cc1NC(=O)C(C)N(c1ccc(C)cc1)S(C)(=O)=O (stereo not given)	7.58	i	i	i	i	i	i	i	i
C=CCSc1nc(O)c(C2OC(=O)c3c2ccc(OC)c3OC)c(=O)n1-c1ccccc1 (stereo not given)	31	i	i	i	i	i	i	i	i
COc1ccc(CNC(=O)CCC(=O)Nc2nnc(C(F)(F)F)s2)cc1	i	i	i	i	i	nt	nt	nt	nt
O=C(Nc1ncn[nH]1)c1ccc(S(=O)(=O)N2CCOCC2)cc1	i	i	i	i	i	nt	nt	nt	nt
CC(C)(C)Sc1ccc2nc3c(n2c1)CCCC3	16.4	i	i	i	i	i	i	i	i
Oc1ccc(C2C=C(c3ccc(F)cc3)Nc3ncnn32)cc1 (stereo not given)	nt	nt	nt	i	i	nt	nt	nt	nt
COc1ccc(-c2csc(NC(=O)CS(=O)(=O)c3ccccc3)n2)cc1	12	i	i	i	i	6.8%	i	i	i
Cc1ccc(C(CNS(=O)(=O)c2ccccc2)N2CCN(C)CC2)cc1 (stereo not given)	i	-8.1	i	i	i	nt	i	i	i	MrgX1 ant reconf=i
SMILES	MrgX1 PAM	MrgX1 antagonist	MrgX1 ag	RGS4 inh	RGS4 act	MrgX1 PAM conf	HEK293 Ca flux	HEK293 Ca counter	HEK293 Ca cntr2	others
CC(=O)Cc1nsc(NC(=O)c2ccc(Br)o2)n1	7.4	i	i	i	i	i	i	i	i
N=C1C(c2nc3ccccc3s2)=C(O)CN1Cc1ccco1	i	i	i	i	i	nt	nt	nt	nt
O=C(Nc1nccs1)c1csc2c1CCCC2	12	i	i	i	i	i	i	i	i
CCOc1ccccc1Nc1ccnc2cc(Cl)ccc12	11	i	i	i	i	i	i	i	i
COc1cccc(CN2CCNC(=O)C2CC(=O)N(C)CCC2CCOCC2)c1OC (stereo not given)	i	i	i	i	i	nt	nt	nt	nt
COc1ccc2c(c1)C(c1ccccc1)NC(=O)C2 (stereo not given)	i	i	i	i	i	nt	nt	nt	nt
CN(C)CCNC(=O)/C=C/c1cn(-c2ccccc2)nc1-c1cc2ccccc2oc1=O	i	i	i	i	i	nt	nt	nt	nt
O=C(NCc1ccc2c(c1)OCO2)NC12CC3CC(CC(C3)C1)C2	i	i	i	i	i	nt	nt	nt	nt
O=C(Nc1ccccc1)Nc1ccc(Cl)c(S(=O)(=O)N2CCOCC2)c1	7.7	-8.1	i	i	i	i	i	i	i	MrgX1 ant reconf=i
Cc1ccccc1NC(=O)c1ccc2c(c1)OCCO2	i	i	i	i	i	nt	nt	nt	nt
COc1ccc(N=C2SCC(=O)N2Cc2ccccc2)cc1	11	i	i	i	i	i	i	i	i
COc1ccc(Oc2nc(C)nc3c2oc2ccccc23)cc1	14	i	i	i	i	27%	i	i	i
CCCN1CCC(NC(=O)C2CCCCC2C(=O)O)CC1 (stereo not given)	i	i	i	i	i	nt	nt	nt	nt
CCc1ccc(C(C)NC(=S)NC2CCCCC2)cc1 (stereo not given)	i	i	i	i	i	nt	nt	nt	nt
